The test system of assay [1] is PC-3. The experiment in a line: Cytotoxicity against human PC3 cells assessed as inhibition of cell viability after 72 hrs by alamar blue assay. Format: functional, cell-based. Conditions: PC-3, 72 h. The gist of the method: (§1)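 HeLa and PC3 cells grown in RPMI with 10% FBS and penicillin/streptomycin, 37 °C, 5% CO2; 1000 cells/well adhered overnight. Ten-point dilutions, final 100 μM to 3 nM, 1% DMSO, triplicate; 72 h exposure. Alamar blue added (10% final), fluorescence ex 535/em 590 nm. IC50 by nonlinear regression; IC50 or % inhibition at 100 μM as mean SD of two independent experiments.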
A general note: Alamar Blue is a resazurin reagent that responds to reducing activity.

Assay [2] relates to NFF. Put plainly: Cytotoxicity against human NFF cells assessed as inhibition of cell viability after 72 hrs by alamar blue assay. Format: functional, cell-based. Put shortly: (§2)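 NFF fibroblasts grown in DMEM with 10% FBS and penicillin/streptomycin, 37 °C, 5% CO2; 1000 cells/well seeded and adhered overnight. Compounds tested in ten-point series, final 100 μM to 3 nM, 1% DMSO, triplicate wells; 72 h incubation. Readout by Alamar blue (10% final), ex 535/em 590 nm. IC50 by nonlinear regression; IC50 or % inhibition at 100 μM as mean SD, two independent experiments.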

For assay [3], the system named is HeLa. Put plainly: Cytotoxicity against human HeLa cells assessed as inhibition of cell viability after 72 hrs by alamar blue assay. It counts as functional, cell-based. Put shortly:
as §1

In assay [4] the test system is PC-3. The experiment in a line: Cytotoxicity against human PC3 cells assessed as inhibition of cell viability at 100 uM after 72 hrs by alamar blue assay. Format: functional. Conditions: PC-3, 72 h. The gist of the method: as §1
The subject of assay [5] is HeLa. The experiment in a line: Cytotoxicity against human HeLa cells assessed as inhibition of cell viability at 100 uM after 72 hrs by alamar blue assay. Format: functional. The gist of the method: as §1
In assay [6] the test system is NFF. Put plainly: Cytotoxicity against human NFF cells assessed as inhibition of cell viability at 100 uM after 72 hrs by alamar blue assay. Format: functional. The gist of the method: as §2

This passage reports IC50 and inhibition results from ChEMBL document CHEMBL2331272, “Bromotyrosine alkaloids from the Australian marine sponge Pseudoceratina verrucosa” (J Nat Prod, 2013).

One may read the IC50 as the concentration needed to halve the response being measured. For `COc1ccc(C/C(=N\O)C(=O)NC[C@@H](O)c2cc(Br)c(OCCCN(C)C)c(Br)c2)cc1Br`, the IC50 in assay [1] stood at 4.9 µM; in assay [2], 16 µM; in assay [3] it was 19 µM.

By inhibition is commonly meant the percentage by which the read-out fell short of the control. Turning to `CN(C)CCCOc1c(Br)cc([C@H]2CNC(=O)O2)cc1Br`, the inhibition at 100 µM in assay [4] amounted to 35%; in assay [5], 44%; in assay [6] it was 29%.

As for `COC1=C(Br)[C@H](O)[C@@]2(C=C1Br)CC(C(=O)NCCCc1cnc(N)[nH]1)=NO2` [AEROPHOBIN 2], the inhibition at 100 µM was determined as 66% in assay [4], 20% in assay [5] and 25% in assay [6].

`COC1=C(Br)[C@H](O)[C@@]2(C=C1Br)CC(C(=O)NCC(O)c1cc(Br)c(OC[C@H]3CNC(=O)O3)c(Br)c1)=NO2` (stereo not given in full) [FOSTULARIN 2]: the inhibition at 100 µM in assay [4] was determined as 73%; in assay [6], 68%. Besides, the half-maximal inhibitory concentration (IC50) in assay [3] came to 40 µM.

For `COC1=C(Br)[C@H](O)[C@@]2(C=C1Br)CC(C(=O)NCC(O)c1cc(Br)c(OC[C@H](O)CNC(=O)C3=NO[C@]4(C=C(Br)C(OC)=C(Br)[C@@H]4O)C3)c(Br)c1)=NO2` (stereo not given in full) [FOSTULARIN 3], the inhibition at 100 µM in assay [4] was 60%; in assay [5] it was 46%; in assay [6] it was 48%.
